Data on four compounds can be found in article PMC3985442 (The Journal of Organic Chemistry, 2014).

Where two headings read alike, the source gives them in different places.

The target of test [1] is T1, His-Ste14p (yeast Icmt) (Saccharomyces cerevisiae, UniProt P32584).
T1 sequence (P32584 1-239): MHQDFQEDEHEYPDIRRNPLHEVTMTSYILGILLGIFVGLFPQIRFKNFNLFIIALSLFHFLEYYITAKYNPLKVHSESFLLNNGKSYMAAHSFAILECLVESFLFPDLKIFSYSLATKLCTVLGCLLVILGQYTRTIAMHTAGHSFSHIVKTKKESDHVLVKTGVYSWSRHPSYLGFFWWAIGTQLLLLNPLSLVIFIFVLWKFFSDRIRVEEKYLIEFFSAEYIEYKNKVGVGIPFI
The following applies: cited from earlier work.

Test [2] concerns the target T1, His-Ste14p (yeast Icmt). It is filed as biochemical. The following applies: pH 7.5, 30 °C; for Vmax: pmol of methyl groups transferred to substrate; for Vmax / Km: crude membrane preparations, 20 μM [14C]SAM, 100 mM Tris-HCl, 30 min, liquid scintillation counting; for Km: read-out: Km(app), apparent values (single SAM concentration, membrane suspension); for Vmax/Km: catalytic efficiency, from Vmax and apparent Km, crude membranes. Summed up: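 Membranes from yeast strain CH2704 overexpressing His-Ste14p: 100 000g pellet resuspended in 10 mM Tris-HCl pH 7.5, stored at −80 °C. Reaction: membranes plus substrate, 20 μM [14C]SAM (50–60 mCi/mmol), 100 mM Tris-HCl pH 7.5, 30 °C for 30 min. Stopped with 1 M NaOH/1% SDS; base-labile [14C]methyl diffused onto filter over scintillant, rt for 2.5 h, then counted. Km apparent: single SAM level, peptide partitions into membranes.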

Test [3] has as its system His-Ste14p (crude membranes). It counts as binding, Saccharomyces cerevisiae. The following applies: 16 in competition with 17, 5 to 200 μM. A digest of the protocol: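 Crude membranes (100 μg) from a Δste14 yeast strain overexpressing His-Ste14p, in 10 mM Tris-HCl pH 7.5, preincubated with increasing competitor peptide; diazirine photoprobe then added, 4 °C for 5 min. Irradiated at 365 nm, 30 min on ice. Solubilized in RIPA/10% SDS; neutravidin-agarose pulldown 2 h at 4 °C, three washes, eluted in SDS sample buffer at 65 °C for 30 min. 12% SDS-PAGE, α-Ste14p immunoblot (1:500).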

As to `CC(=O)N[C@@H](CSC/C=C(\C)CC/C=C(\C)CCC=C(C)C)C(=O)O` [AFC, N-acetyl-S-farnesyl-L-cysteine], the Vmax/Km on His-Ste14p (yeast Icmt) [1] (catalytic efficiency, previously reported) is listed as 54 pmol min^–1 mg^–1 μM^–1. Besides, the Vmax on His-Ste14p (yeast Icmt) [1] (pmol of methyl groups transferred to substrate, previously reported) was 870 ± 15 pmol min^–1 mg^–1. The Michaelis constant (Km) at His-Ste14p (yeast Icmt) [1] (read-out: Km(app), apparent values, previously reported) is 15.9 ± 0.9 µM.

Consider “Biotin-Peg4-K(5-Fam)YIIKGVFWDPAC(C5-m-BP)-OH [compound 19]”, for which, on His-Ste14p (yeast Icmt) [2], the Vmax was found to be 217 ± 3 pmol min^–1 mg^–1 and the Km turned out to be 27.8 ± 1 µM.

In the case of “Biotin-Peg4-K(5-Fam)YIIKGVFWDPAC(C10-Diazirine)-OH [compound 16]”, the “site of photolabeling, inferred from competition” value in test [3] is “labeling the substrate binding site of His-Ste14p”. In addition, on His-Ste14p (yeast Icmt) [2], the Vmax/Km came to 143 pmol min^–1 mg^–1 μM^–1, the Vmax came out at 947 ± 4 pmol min^–1 mg^–1 and the Km amounted to 6.6 ± 0.2 µM. Further, the Vmax at His-Ste14p (yeast Icmt) [2] (listed as diazirine-containing peptide) was 947 pmol min^–1 mg^–1.

On to “Biotin-Peg4-YIIKGVFWDPAC(Fr)-OH [compound 17]”, for which, on His-Ste14p (yeast Icmt) [2], the Vmax/Km was determined as 157 pmol min^–1 mg^–1 μM^–1 and the Vmax stood at 1919 ± 30 pmol min^–1 mg^–1.

In general, Km refers to the concentration of substrate that gives half-maximal velocity.
